According to paper PMC4327866 (Journal of controlled release : official journal of the …, 2014):
“And” between values parts separate entries of the source, which are not always exact repeats. Equal entries are not always repeated. Values belong to the substance of their own block, whether it stands above or below them.

Key:
[1] = set-up: species or system rats; settings: rat, in vivo
[2] = Optical characterization of the ELP phase diagram; assay type: physicochemical; settings: for Tt (observed transition temperature): 25 μM in PBS, turbidity at 350 nm, ramp 1 °C min−1, maximum first derivative of the curve; for slope of transition temperature vs log10 concentration / y-intercept of transition temperature vs log10 concentration: log-linear regression of Tt vs concentration, 5–100 μM in PBS, mean [95% CI]; for temperature of phase separation (Figure 2 legend, approximate): optical density as a function of temperature and concentration; for Property at 37 °C: state of the protein polymer at 37 °C (soluble / nanoparticle / coacervate)
Method in brief: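 Turbidity (350 nm) of protein polymer solutions in PBS was recorded as a function of temperature across several concentrations. Tt was the maximum of the first derivative of the curve. Observed Tt was reported at 25 μM. Slope and intercept came from log-linear regression, Tt = m Log₁₀[C_ELP] + b. Mean [95% CI].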

[3] = Dynamic light scattering: hydrodynamic radius and polydispersity; assay type: physicochemical; settings: DLS; for nanoassembly by dynamic light scattering: below the transition temperature; for hydrodynamic radius at 37 °C: filtered through 0.2 μm cellulose acetate; for hydrodynamic radius retained below the transition temperature: 25 μM in PBS (Discussion); for temperature up to which the nanoparticles are stable: 4 to 60 °C in 1 °C increments
Method in brief: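 Test protein polymers at 25 μM in PBS, passed through 0.2 μm cellulose acetate filters, spun at 4 °C, 1200 rpm to clear air bubbles, and overlaid with mineral oil against evaporation. Hydrodynamic radius and polydispersity were read on a DLS plate reader from 4 to 60 °C in 1 °C steps.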

[4] = Negative and cryogenic transmission electron microscopy of nanoparticles; assay type: physicochemical; settings: average ± 95% confidence interval
Method in brief: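 Samples at 25 μM, unfiltered or 0.2 μm filtered. Negative TEM used carbon-coated copper grids, excess wicked off, 2 wt% aqueous uranyl acetate stain, 100 kV. Cryo-TEM used plasma-treated lacey carbon grids plunged into liquid-nitrogen-cooled ethane, 80 kV. Sizes were averaged over three fields (>50 particles/image TEM; 20 cryo-TEM). Bilayer thickness was taken at three points per vesicle circumference. Mean ± 95% CI.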

Plasma clearance, CLp [1]: 0.12 mL/min
Volume of distribution, V0 [1]: 12 mL
Substance: Met-Asp-Trp-Phe-Lys-Ala-Phe-Tyr-Asp-Lys-Val-Ala-Glu-Lys-Phe-Lys-Glu-Ala-Phe-Leu-FITC [Free L4F, reference compound]

Substance: G(VPGAG)192Y [A192]
Tt (observed transition temperature) [2]: 61.9 °C
slope of transition temperature vs log10 concentration [2]: −9.2 °C/log10(μM)
y-intercept of transition temperature vs log10 concentration [2]: 74.9 °C
temperature of phase separation (Figure 2 legend, approximate) ([2]; PBS): ~60 °C
Property at 37 °C ([2]; PBS): soluble
nanoassembly by dynamic light scattering ([3]; 25 μM in PBS): do not exhibit any signs of nanoassembly
hydrodynamic radius at 37 °C ([3]; 25 μM in PBS, 37 °C): 5 nm

Substance: MDWFKAFYDKVAEKFKEAFGLVPRGS G(VPGVG VPGAG VPGAG)64Y [L4F-V2A192]
Tt (observed transition temperature) [2]: 34.3 °C
slope of transition temperature vs log10 concentration [2]: −1.3 °C/log10(μM)
y-intercept of transition temperature vs log10 concentration [2]: 36.2 °C
temperature of phase separation (Figure 2 legend, approximate) ([2]; PBS): about 34 °C
hydrodynamic radius retained below the transition temperature [3]: 42 nm
temperature up to which the nanoparticles are stable ([3]; 25 μM in PBS): 34 °C
nanoassembly by dynamic light scattering ([3]; 25 μM in PBS): form nanoparticles
hydrodynamic radius at 37 °C ([3]; 25 μM in PBS, 37 °C): 42 nm and ~50 nm

Substance: MDWFKAFYDKVAEKFKEAFGLVPRGS G(VPGAG)192Y [L4F-A192]
Tt (observed transition temperature) [2]: 45.8 °C
depression of transition temperature below the parent ELP ([2]; at 25 μM): 14 °C
temperature of phase separation / transition temperature ([2]; at 25 μM, optical density, PBS): above 47 °C
slope of transition temperature vs log10 concentration [2]: −2.6 °C/log10(μM)
y-intercept of transition temperature vs log10 concentration [2]: 49.6 °C
Property at 37 °C ([2]; PBS): nanoparticle
hydrodynamic radius retained below the transition temperature [3]: 50 nm
temperature up to which the nanoparticles are stable ([3]; 25 μM in PBS): 46 °C
polydispersity ([3]; 25 μM in PBS, 37 °C): 9 nm
nanoassembly by dynamic light scattering ([3]; 25 μM in PBS): form nanoparticles
hydrodynamic radius at 37 °C ([3]; 25 μM in PBS, 37 °C): 50 nm and ~50 nm
nanoparticle radius, negative TEM, unfiltered ([4]; 25 μM, 2 % uranyl acetate stain, unfiltered): 41 ± 16 nm
vesicle radius, cryo-TEM, filtered ([4]; 25 μM, filtered through 0.2 μm): 43 ± 17 nm and 43 nm
vesicle radius, cryo-TEM, unfiltered ([4]; 25 μM, unfiltered): 36 ± 13 nm
membrane thickness, cryo-TEM, filtered ([4]; 0.2 um filtered, n = 8): 6.8 ± 0.7 nm and 6.8 nm
membrane (wall) thickness, cryo-TEM, unfiltered ([4]; unfiltered, n = 18): 8.4 ± 1.3 nm and 8.4 nm
Plasma clearance, CLp [1]: 0.37 mL/min
Volume of distribution, V0 [1]: 26 mL
plasma half-life (approximate) [1]: approximately 1 hr
volume of distribution relative to free L4F peptide [1]: approximately twice

Substance: G(VPGVG VPGAG VPGAG)64Y [V2A192]
Tt (observed transition temperature) [2]: 47.2 °C
slope of transition temperature vs log10 concentration [2]: −5.8 °C/log10(μM)
y-intercept of transition temperature vs log10 concentration [2]: 55.9 °C
temperature of phase separation (Figure 2 legend, approximate) ([2]; PBS): around 47 °C
Property at 37 °C ([2]; PBS): soluble
nanoassembly by dynamic light scattering ([3]; 25 μM in PBS): do not exhibit any signs of nanoassembly
hydrodynamic radius at 37 °C ([3]; 25 μM in PBS, 37 °C): 5 nm
